Active and inactive are the calls of the source. No cut-off for these calls is given here.
What was measured:
MDA-MB-453 [1] = assay: Antiproliferative activity against human MDA-MB-453 assessed as inhibition of S phase cells after 48 hrs by MTT assay; assay type: functional, cell-based; settings: MDA-MB-453, 48 h
Summary of the method: (§1)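 Cells grown in DMEM with 3 mM HEPES and 10% Serum Supreme at 37 °C, 5% CO2. Proliferation read by MTT assay 48 h after drug addition; IC50 given as mean of two separate determinations, each in duplicate.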

MDA-MB-435 = assay: Toxicity in human MDA-MB-435 cells at IC50 after 3 days by MTT assay; assay type: cell-based; settings: mda-mb-435, 72 h
[2] = biological target: Cyclin-dependent kinase 4 (Homo sapiens) (UniProt P11802); assay: Inhibition of CDK4-mediated Rb phosphorylation at ser 795 in human HCT116 cells at IC50 after 4 hrs by immunoblot analysis; assay type: cell-based; settings: HCT-116
Chain of Cyclin-dependent kinase 4 (Homo sapiens) (P11802 whole entry): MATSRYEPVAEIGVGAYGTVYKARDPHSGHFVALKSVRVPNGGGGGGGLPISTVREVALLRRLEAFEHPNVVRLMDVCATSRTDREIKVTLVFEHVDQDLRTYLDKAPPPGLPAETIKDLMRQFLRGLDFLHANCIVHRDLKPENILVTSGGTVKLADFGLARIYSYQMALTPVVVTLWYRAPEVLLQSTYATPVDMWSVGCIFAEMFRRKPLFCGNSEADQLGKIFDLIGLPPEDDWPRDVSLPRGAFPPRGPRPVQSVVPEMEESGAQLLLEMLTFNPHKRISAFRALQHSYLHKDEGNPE
Summary of the method: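 Asynchronous HCT-116 cells (DMEM, 3 mM HEPES, 10% serum, 37 °C, 5% CO₂) were given increasing inhibitor doses for 4 or 24 h. Lysis in NETN with phosphatase and protease inhibitors, then SDS-PAGE, nitrocellulose transfer and immunoblot for phospho-Rb (Ser-795) with HRP secondary and chemiluminescence.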

HeLa [3] = assay: Cell cycle arrest in synchronized human HeLa cells assessed as delay in mitotic entry at 2 uM by time-lapse microscopy (reference value: 8-9 hrs); assay type: functional
[4] = biological target: Insulin-like growth factor 1 receptor (Homo sapiens, UniProt P08069); assay: Inhibition of IGF1R using fluorescent substrate by IMAP assay
Chain of Insulin-like growth factor 1 receptor (P08069 31-736 limits assumed): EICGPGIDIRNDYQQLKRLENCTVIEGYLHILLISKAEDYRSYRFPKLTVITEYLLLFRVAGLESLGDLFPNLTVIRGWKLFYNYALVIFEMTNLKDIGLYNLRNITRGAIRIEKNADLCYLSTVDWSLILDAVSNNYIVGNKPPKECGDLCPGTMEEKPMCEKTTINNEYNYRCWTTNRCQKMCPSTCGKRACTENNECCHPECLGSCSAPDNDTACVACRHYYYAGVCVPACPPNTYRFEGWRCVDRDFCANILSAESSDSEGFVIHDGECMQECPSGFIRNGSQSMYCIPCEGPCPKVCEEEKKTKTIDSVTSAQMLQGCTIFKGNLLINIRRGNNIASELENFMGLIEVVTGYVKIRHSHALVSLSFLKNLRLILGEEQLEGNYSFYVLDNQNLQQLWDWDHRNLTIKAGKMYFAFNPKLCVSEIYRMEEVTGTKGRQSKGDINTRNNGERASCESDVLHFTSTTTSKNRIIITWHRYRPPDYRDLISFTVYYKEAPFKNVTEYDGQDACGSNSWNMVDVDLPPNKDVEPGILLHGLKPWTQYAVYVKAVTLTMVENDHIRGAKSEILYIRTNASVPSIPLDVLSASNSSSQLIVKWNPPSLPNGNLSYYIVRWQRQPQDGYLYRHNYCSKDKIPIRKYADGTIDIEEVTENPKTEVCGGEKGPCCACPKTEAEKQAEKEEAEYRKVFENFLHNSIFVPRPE
Chain of Insulin-like growth factor 1 receptor (P08069 741-1367 limits assumed): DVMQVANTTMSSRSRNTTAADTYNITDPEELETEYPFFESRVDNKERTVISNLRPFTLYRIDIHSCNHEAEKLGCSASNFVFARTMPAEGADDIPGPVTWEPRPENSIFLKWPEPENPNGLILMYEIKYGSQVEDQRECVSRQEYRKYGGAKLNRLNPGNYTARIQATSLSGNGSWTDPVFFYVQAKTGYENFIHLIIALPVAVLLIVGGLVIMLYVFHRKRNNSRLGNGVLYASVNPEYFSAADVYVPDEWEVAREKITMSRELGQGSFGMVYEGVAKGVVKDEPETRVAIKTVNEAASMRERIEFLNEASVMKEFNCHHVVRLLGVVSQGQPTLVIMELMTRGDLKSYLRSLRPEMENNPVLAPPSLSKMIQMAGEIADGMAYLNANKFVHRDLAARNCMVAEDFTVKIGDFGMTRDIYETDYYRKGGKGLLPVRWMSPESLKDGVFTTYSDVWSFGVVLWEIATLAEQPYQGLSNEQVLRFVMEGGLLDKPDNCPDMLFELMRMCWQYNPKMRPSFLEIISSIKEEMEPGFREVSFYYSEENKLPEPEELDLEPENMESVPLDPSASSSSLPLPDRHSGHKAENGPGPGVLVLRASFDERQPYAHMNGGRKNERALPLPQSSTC
Summary of the method: (§2)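 Run in-house using IMAP: phosphorylated fluorescent peptide substrate binds preferentially to immobilized metal beads, which quantifies kinase activity. ATP at 3× the Km of each enzyme.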

[5] = biological target: Cyclin-dependent kinase 2/cyclin E1 (Homo sapiens, UniProt P24941); assay: Inhibition of human CDK2-GST-tagged cyclin E using his-tagged Rb as substrate after 30 mins by scintillation counting method; assay type: protein-complex assay
HeLa [6] = assay: Cell cycle arrest at G2 phase in human HeLa cells assessed as delay in phosphotyrosine 15 CDK1 accumulation at 2 uM treated at early S phase measured after 6-14 hr post thymidine-synchrony release by immunoblot method; assay type: functional, cell-based
Summary of the method: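 HeLa cells synchronized by double thymidine block and released, treated with 2 μM inhibitor in early S phase, or left untreated. Harvested at set times after release, lysed in NETN with phosphatase and protease inhibitors, run on SDS-PAGE and immunoblotted for cyclin B1 and phosphotyrosine 15 CDK1/2, with cyclin D3 as loading control. Detection by HRP secondary and ECL.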

A2058 [7] = assay: Cell cycle arrest in human A2058 cells assessed as accumulation at G2/M phase at 2 uM treated 1 hr and measured 8 hr post double hydroxyurea-synchrony release using propidium iodide staining by FACS analysis (reference value: 48 %); assay type: functional
HCT-116 = assay: Cell cycle arrest in Rb-competent human HCT116 cells assessed as […] at IC50 after 24 hrs using BrdUrd staining by FACS analysis (Rvb =38 %); assay type: functional
RKO = assay: Antiproliferative activity against human RKO cells assessed as inhibition of S phase after 48 hrs by MTT assay; assay type: functional, cell-based; summary of the method: as §1
HeLa [8] = assay: Induction of abberent mitosis in human HeLa cells expressing GFP-H2B assessed as lagging chromosomes at astral side of spindle microtubules at 2 uM treated 1 hr and measured 12 hr post-thymidine release by time-lapse microscopy; assay type: functional, cell-based
HeLa [9] = assay: Cell cycle arrest in human HeLa cells assessed as accumulation at G2/M phase at 2 uM treated 6 hr and measured 8 hr post double thymidine-synchrony release using propidium iodide staining by FACS analysis (reference value: 86 %); assay type: functional
Summary of the method: (§3)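 Cells harvested at set times post-release, fixed in 70% ethanol, stained with 5 μg/ml propidium iodide plus 0.5 mg/ml RNase A, and analysed by flow cytometry. Cell-cycle phase fractions calculated by ModFit.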

A2058 [10] = assay: Cell cycle arrest in human A2058 cells assessed as time taken to reach peak mitosis at 2 uM treated 1 hr and post double hydroxyurea-synchrony release using propidium iodide staining by FACS analysis; assay type: functional
HeLa [11] = assay: Cell cycle arrest in human HeLa cells assessed as accumulation at S phase at 2 uM treated 2 hr and measured 8 hr post double thymidine-synchrony release using propidium iodide staining by FACS analysis (reference value: 8 %); assay type: functional; summary of the method: as §3
MDA-MB-453 [12] = assay: Toxicity in human MDA-MB-453 cells at 8 uM by MTT assay; assay type: cell-based; settings: mda-mb-453, 8 µM
COLO 205 = assay: Toxicity in human COLO205 cells at 8 uM by MTT assay; assay type: cell-based; settings: colo 205, 8 µM
HeLa [13] = assay: Cell cycle arrest in Rb-deficient human HeLa cells assessed as accumulation at S phase at 2 uM after 24 hrs by FACS analysis; assay type: functional
Summary of the method: (§4)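 Ethanol-fixed cells stained with propidium iodide/RNase A, DNA content read by FACS, phase and sub-diploid fractions calculated with ModFit.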

HeLa [14] = assay: Cell cycle arrest in human HeLa cells assessed as time delay in progression through G2/M phase at 2 uM treated at 4 hr post double thymidine-synchrony release using propidium iodide staining by FACS analysis; assay type: functional; summary of the method: as §3
HeLa [15] = assay: Cell cycle arrest in human HeLa cells assessed as accumulation at G1 phase at 2 uM treated 4 hr and measured 8 hr post double thymidine-synchrony release using propidium iodide staining by FACS analysis (reference value: 6 %); assay type: functional
A2058 [16] = assay: Cell cycle arrest in human A2058 cells assessed as accumulation at G1 phase at 2 uM treated 1 hr and measured 12 hr post double hydroxyurea-synchrony release using propidium iodide staining by FACS analysis (reference value: 14 %); assay type: functional
HeLa [17] = assay: Cell cycle arrest in synchronized human HeLa cells assessed as time required to reach anaphase/telophase at 2 uM by time-lapse microscopy (reference value: 78+/-51 mins); assay type: functional
HeLa [18] = assay: Decrease in survivin protein expression in human HeLa cells at 2 uM measured 14 hr post thymidine-synchrony release by immunoblot analysis; assay type: functional, cell-based
Summary of the method: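 Synchronized HeLa cells given 2 μM CDK4 inhibitor in early S phase and harvested at set times post-release. Lysed in supplemented NETN buffer on ice for 20 min. Lysates run on SDS-PAGE and immunoblotted for survivin, borealin and other chromosomal passenger proteins, with ECL detection. Cyclin D3 served as loading control.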

NCI-H460 = assay: Toxicity in human H460a cells at 8 uM by MTT assay; assay type: cell-based; settings: nci-h460, 8 µM
[19] = Inhibition of JNK using fluorescent substrate by IMAP assay; summary of the method: as §2
HeLa [20] = assay: Induction of abberent mitosis in human HeLa cells expressing GFP-H2B assessed as normal survivin staining cells at 2 uM by immunofluorescence method (reference value: 7%); assay type: functional
HeLa [21] = assay: Cell cycle arrest in human HeLa cells assessed as delay in progression into mitosis at 2 uM measured after 8 to 20 hr post hydroxyurea-synchrony release by time-lapse microscopy; assay type: functional, cell-based
HeLa [22] = assay: Cell cycle arrest at G2 phase in human HeLa cells assessed as effect on cyclin A accumulation at 2 uM treated at early S phase measured after 6-14 hr post thymidine-synchrony release by immunoblot method; assay type: functional, cell-based
[23] = Cell cycle arrest in Rb-competent human SK-MEL-13 cells assessed as accumulation at S phase at 2 uM after 24 hrs by FACS analysis; assay type: functional; summary of the method: as §4

With `COc1cccc(C(=O)c2sc(Nc3ccc(N4CCN(C(C)C)CC4)cc3)nc2N)c1` as the compound, how does the IC50 (MDA-MB-453 [1]) read?
Its IC50 is 710 nM.

And the Activity (MDA-MB-435)?
The Activity was “Toxic”.

And the inhibition [2]?
The inhibition was “Active”.

What about the Time (HeLa [3]) of the same compound?
The Time was 11 h.

What about the IC50 [4] of the same compound?
Its IC50 is 20 µM.

And the IC50 [5]?
Its IC50 is 4.14 µM.

And the Activity (HeLa [6])?
The Activity was “Active”.

What about the Activity (A2058 [7]) of the same compound?
The Activity was 69%.

What about the Activity (HCT-116) of the same compound?
Its Activity is 20%.

And the IC50 (RKO)?
Its IC50 is 540 nM.

What about the Activity (HeLa [8]) of the same compound?
Its Activity is “Active”.

What about the Activity (HeLa [9]) of the same compound?
Its Activity is 88%.

And the Time (A2058 [10])?
The Time was 10 h.

What about the Activity (HeLa [11]) of the same compound?
The Activity was 9%.

And the Activity (MDA-MB-453 [12])?
The Activity was “Toxic”.

And the Activity (COLO 205)?
Its Activity is “Toxic”.

And the Activity (HeLa [13])?
Its Activity is 27%.

What about the Time (HeLa [14]) of the same compound?
Its Time is 2 h.

And the Activity (HeLa [15])?
Its Activity is 5%.

And the Activity (A2058 [16])?
Its Activity is 0%.

What about the Time (HeLa [17]) of the same compound?
The Time was 152 min.

And the Activity (HeLa [18])?
The Activity was “Active”.

And the Activity (NCI-H460)?
Its Activity is “Toxic”.

What about the IC50 [19] of the same compound?
The IC50 was > 50 µM.

What about the Activity (HeLa [20]) of the same compound?
Its Activity is 23%.

What about the Activity (HeLa [21]) of the same compound?
Its Activity is “Active”.

And the Activity (HeLa [22])?
The Activity was “inactive”.

And the Activity [23]?
The Activity was 7%.

What does the source list for `CN1CCN(c2ccc(Nc3nc(N)c(C(=O)c4ccc5c(c4)OCCO5)s3)cc2)CC1`?
IC50 (MDA-MB-453 [1]): 1450 nM; Activity (MDA-MB-435): Toxic; inhibition [2]: Active; Time (HeLa [3]): 11 h; IC50 [4]: 22 µM; IC50 [5]: 2.36 µM; Activity (HeLa [6]): Active; Activity (A2058 [7]): 69%; Activity (HCT-116): 20%; IC50 (RKO): 1600 nM; Activity (HeLa [8]): Active; Activity (HeLa [9]): 88%; Time (A2058 [10]): 10 h; Activity (HeLa [11]): 9%; Activity (MDA-MB-453 [12]): Toxic; Activity (COLO 205): Toxic; Activity (HeLa [13]): 27%; Time (HeLa [14]): 2 h; Activity (HeLa [15]): 5%; Activity (A2058 [16]): 0%; Time (HeLa [17]): 152 min; Activity (HeLa [18]): Active; Activity (NCI-H460): Toxic; IC50 [19]: > 50 µM; Activity (HeLa [20]): 23%; Activity (HeLa [21]): Active; Activity (HeLa [22]): inactive; Activity [23]: 7%
